According to ChEMBL document CHEMBL3745677, “Discovery of 6-(4-{[5-Cyclopropyl-3-(2,6-dichlorophenyl)isoxazol-4-yl]methoxy}piperidin-1-yl)-1-methyl-1H-indole-3-carboxylic Acid: A Novel FXR Agonist for the Treatment of Dyslipidemia” (J Med Chem, 2015):

Experiments:
Rattus norvegicus [1] = assay: Antidyslipidemic activity in ZDF rat assessed as LDL/IgHDL level at 30 mg/kg for 9 days by FPLC analysis (reference value: 17.8 mg/dL); format: functional, Zucker
[2] = Volume of distribution at steady state in beagle dog at 1 mg/kg, iv by LC-MS/MS analysis; format: ADME, organism-based, Canis lupus familiaris; details: in vivo, read-out: Vdss
Method in brief: (§1)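 Intravenous dose given in 5% Solutol / 5% EtOH in saline (1 mg/kg rat and dog, 0.91 mpk monkey). Plasma samples collected and analyzed by LC-MS/MS; parameters reported as mean ± SD, N=2-3.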

[3] = Half life in human at 75 to 600 mg; format: ADME, organism-based; details: in vivo
Method in brief: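 Healthy subjects (two cohorts of 9) received single oral doses in a double-blind, placebo-controlled, 2-cohort, 3-period dose-escalation study at one site. Doses covered 5 to 600 mg. Half-life was taken as the mean over the 75–600 mg range.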

Progesterone receptor = target: T1, Progesterone receptor (Homo sapiens, UniProt P06401); assay: Agonist activity at progesterone receptor (unknown origin) expressed in HEK293 cells assessed as transcriptional activation; format: cell-based
T1 sequence (P06401 whole entry): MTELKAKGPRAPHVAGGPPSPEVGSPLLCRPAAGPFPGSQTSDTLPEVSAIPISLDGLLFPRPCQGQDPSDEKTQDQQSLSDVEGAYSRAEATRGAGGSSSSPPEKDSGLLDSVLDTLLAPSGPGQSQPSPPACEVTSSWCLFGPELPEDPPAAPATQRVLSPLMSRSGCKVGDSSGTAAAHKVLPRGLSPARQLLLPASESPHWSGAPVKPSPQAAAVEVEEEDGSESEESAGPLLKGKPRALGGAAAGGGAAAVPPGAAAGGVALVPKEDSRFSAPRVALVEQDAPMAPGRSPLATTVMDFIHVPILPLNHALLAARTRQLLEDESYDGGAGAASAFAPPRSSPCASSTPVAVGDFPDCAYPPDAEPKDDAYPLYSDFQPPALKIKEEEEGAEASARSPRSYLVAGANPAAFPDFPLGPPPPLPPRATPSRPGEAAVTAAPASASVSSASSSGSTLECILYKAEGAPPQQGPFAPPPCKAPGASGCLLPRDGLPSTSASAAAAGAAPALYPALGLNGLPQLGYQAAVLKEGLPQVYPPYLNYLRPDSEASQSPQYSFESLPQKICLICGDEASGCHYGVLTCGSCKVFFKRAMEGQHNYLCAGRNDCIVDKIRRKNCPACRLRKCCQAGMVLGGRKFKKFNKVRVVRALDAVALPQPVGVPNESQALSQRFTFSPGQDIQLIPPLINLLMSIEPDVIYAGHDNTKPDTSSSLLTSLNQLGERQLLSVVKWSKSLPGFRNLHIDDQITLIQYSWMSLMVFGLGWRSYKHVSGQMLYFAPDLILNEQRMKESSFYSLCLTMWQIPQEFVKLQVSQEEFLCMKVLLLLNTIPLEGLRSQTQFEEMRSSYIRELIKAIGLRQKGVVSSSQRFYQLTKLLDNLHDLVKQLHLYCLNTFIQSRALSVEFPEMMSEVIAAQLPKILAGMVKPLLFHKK

[4] = Clearance in cynomolgus monkey at 0.91 mg/kg, iv by LC-MS/MS analysis; format: ADME, organism-based, Macaca fascicularis; details: in vivo
Method in brief: (§2)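 Sprague Dawley rats, Beagle dogs and Cynomolgus monkeys were dosed IV at 1 mg/kg (rat, dog) or 0.91 mpk (monkey) in 5% Solutol/5% EtOH in saline. Oral/nasogastric dosing was 3 mpk in 1.0% CMC/0.25% PS80/0.05% antifoam in purified water. Samples were processed to plasma and analysed by LC-MS/MS; values are mean ± SD, N=2-3.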

Mus musculus [5] = assay: Antidyslipidemic activity in western-diet fed mouse expressing LDL-receptor (-/-) assessed as decrease in very-low density lipoprotein level at 30 mg/kg qd for a week administered via gavage by FPLC analysis; format: functional; details: po
Method in brief: (§3)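 LDLR null male mice, six per group, were dosed by gavage once daily for one week (vehicle 5% Solutol, 5% EtOH, 1% wt/v CMC; 5 mL/kg). Serum was collected by cardiac puncture on day 7 under CO2 anaesthesia. Pooled serum from each treatment group was fractionated by FPLC to quantify VLDL and LDL.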

[6] = Fraction unbound in rat plasma; format: ADME, cell-free
[7] = Terminal half life in cynomolgus monkey at 0.91 mg/kg, iv by LC-MS/MS analysis; format: ADME, organism-based, Macaca fascicularis; details: in vivo, read-out: beta t1/2 (converted); method in brief: as §1
Rattus norvegicus [8] = assay: Antidyslipidemic activity in ZDF rat assessed as HDL level at 30 mg/kg for 9 days by FPLC analysis (reference value: 48.3 mg/dL); format: functional, Zucker
Mus musculus [9] = assay: Antidyslipidemic activity in western-diet fed mouse expressing LDL-receptor (-/-) assessed as decrease in very-low density lipoprotein level at 10 mg/kg qd for a week administered via gavage by FPLC analysis; format: functional; details: po; method in brief: as §3
[10] = AUC (0 to 24 hrs) in Sprague-Dawley rat at 1 mg/kg, iv by LC-MS/MS analysis; format: ADME, organism-based; set-up: dose 1 mg/kg, time < 24 hr, route intravenous; details: in vivo; method in brief: as §2
Rattus norvegicus [11] = assay: Antidyslipidemic activity in ZDF rat assessed as HDL level at 3 mg/kg for 9 days by FPLC analysis (reference value: 48.3 mg/dL); format: functional, Zucker
[12] = AUC (0 to 24 hrs) in cynomolgus monkey at 0.91 mg/kg, iv by LC-MS/MS analysis; format: ADME, organism-based, Macaca fascicularis; set-up: dose 0.91 mg/kg, time < 24 hr, route intravenous; details: in vivo; method in brief: as §2
[13] = Tmax in cynomolgus monkey at 3 mg/kg, po by LC-MS/MS analysis; format: ADME, organism-based, Macaca fascicularis; details: in vivo
Method in brief: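 Oral/nasogastric dosing at 3 mpk in 1.0% CMC/0.25% PS80/0.05% antifoam in purified water. Plasma samples collected and analyzed by LC-MS/MS; parameters reported as mean ± SD, N=2-3.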

Rattus norvegicus [14] = assay: Antidyslipidemic activity in ZDF rat assessed as VLDL level at 10 mg/kg for 9 days by FPLC analysis (reference value: 35 mg/dL); format: functional, Zucker
Mus musculus [15] = assay: Antidyslipidemic activity in western-diet fed mouse expressing LDL-receptor (-/-) assessed as decrease in total cholesterol level at 30 mg/kg qd for a week administered via gavage […]; format: functional; details: po
Method in brief: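 Male LDLR null mice, six per group, were gavaged once daily for one week with compound (in situ sodium salt) or vehicle (5% Solutol, 5% EtOH, 1% wt/v CMC) at 5 mL/kg. On day 7 they were bled by cardiac puncture under CO2 anaesthesia. Serum cholesterol and triglycerides were measured enzymatically on a clinical chemistry analyser (mean ± SD, n=6). ED50 was obtained by nonlinear regression.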

Question: For Cn1cc(C(=O)O)c2ccc(N3CCC(OCc4c(-c5c(Cl)cccc5Cl)noc4C4CC4)CC3)cc21 [TERN-101], which Activity (Rattus norvegicus [1]) is on record?
Answer: The Activity was 18.6 mg/dL.

Question: And the Vd [2]?
Answer: The Vd was 2.48 L/kg.

Question: What about the half-life [3] of the same compound?
Answer: Its half-life is 16.9 h.

Question: What about the EC50 (Progesterone receptor) of the same compound?
Answer: Its EC50 is greater than 10 µM.

Question: What about the clearance [4] of the same compound?
Answer: The clearance was 6 mL/min/kg.

Question: What about the inhibition in vivo at 30 mg/kg (Mus musculus [5]) of the same compound?
Answer: The inhibition in vivo at 30 mg/kg was 98%.

Question: And the fraction unbound [6]?
Answer: Its fraction unbound is 0.02.

Question: And the half-life [7]?
Answer: Its half-life is 5 h.

Question: And the Activity (Rattus norvegicus [8])?
Answer: Its Activity is 94 mg/dL.

Question: And the inhibition in vivo at 10 mg/kg (Mus musculus [9])?
Answer: Its inhibition in vivo at 10 mg/kg is 96%.

Question: And the AUC(0-t) at 24 h [10]?
Answer: Its AUC(0-t) at 24 h is 577 ng·h/mL.

Question: What about the Activity (Rattus norvegicus [11]) of the same compound?
Answer: Its Activity is 62.5 mg/dL.

Question: What about the AUC(0-t) at 24 h [12] of the same compound?
Answer: Its AUC(0-t) at 24 h is 2300 ng·h/mL.

Question: And the Tmax [13]?
Answer: Its Tmax is 3.33 h.

Question: And the Activity (Rattus norvegicus [14])?
Answer: The Activity was 18.2 mg/dL.

Question: And the inhibition in vivo at 30 mg/kg (Mus musculus [15])?
Answer: Its inhibition in vivo at 30 mg/kg is 83%.
